Assay results of several laboratories.
Each line is one published result; the experiments were not run side by side.

| Structure (SMILES) | target | test | test system | conditions | quantity | result |
| --- | --- | --- | --- | --- | --- | --- |
| C#Cc1n[nH]c2c(-c3cn([C@@H](C)c4ccccc4)c(=O)[nH]c3=O)cc(F)cc12 | Serine/threonine-protein kinase Sgk1 (SGK1, Homo sapiens, UniProt O00141) | enzyme activity, inhibitor |  | 0.1 µM | inhibition | -1.8% |
| COc1ncccc1-c1cnn2ccc(N3CCN(C(=O)OC(C)C)CC3)nc12 | Serine/threonine-protein kinase 38-like (STK38L, Homo sapiens, UniProt Q9Y2H1) | binding, competition with immobilised ligand |  | 1 µM | remaining binding | 100% |
| CCN(CC)CCCC[C@H](NC(=O)[C@H](CC(C)C)NC(=O)[C@H](C)NC(=O)[C@H](Cc1ccccc1)NC(=O)c1ccc(C(C)(C)C)cc1)C(=O)N[C@@H](CO)C(=O)OC | Protein polybromo-1, bromodomain (PBRM1, Homo sapiens, UniProt Q86U86) | thermal stability, DSF |  | 25 µM | ΔTm | -0.15 °C |
| C#Cc1n[nH]c2c(-c3cn([C@@H](C)c4ccccn4)c(=O)[nH]c3=O)cc(F)cc12 | Serine/threonine-protein kinase PAK 4 (PAK4, Homo sapiens, UniProt O96013) | enzyme activity, inhibitor |  | 0.1 µM | inhibition | 0.2% |
| C[C@H](C(=O)N[C@H]1COc2ccccc2[C@@H]1S(C)(=O)=O)c1ccc(F)cc1 | Beta-3 adrenergic receptor (ADRB3, Homo sapiens, UniProt P13945) | cell-free assay |  | 10 µM | inhibition | -12% |
| CC1CCCN(c2ncc(Cl)c(Nc3ccc4c(c3)n(CCC(C)(C)O)c(=O)n4C)n2)C1 (centres unmarked) | B-cell lymphoma 6 protein (BCL6, Homo sapiens, UniProt P41182) | protein level, degrader | SU-DHL-4 |  | Dmax | 85% |
| O=c1ccc2ccc3occc3c2o1 | Aldehyde dehydrogenase, mitochondrial (ALDH2, Homo sapiens, UniProt P05091) | enzyme activity, inhibitor, absorbance |  | 10 µM | activity vs control | 95.2% |
| CCCCCCCCCCCCCC(=O)O[C@@H]1[C@@H](C)[C@@]2(O)[C@@H](C=C(CO)C[C@]3(O)C(=O)C(C)=C[C@@H]23)[C@@H]2C(C)(C)[C@]12OC(C)=O | Adenosine receptor A2b (Adora2b, Rattus norvegicus, UniProt P29276) | cAMP, agonist | H9c2 |  | Emax | 19.6% |
| C=C=CCN | Primary amine oxidase, liver isozyme (Bos taurus, UniProt Q29437) | enzyme activity, inhibitor, fluorescence |  |  | kinact/KI | 9220 M⁻¹ s⁻¹ |
| Cc1nn(C)cc1-c1nc2c(N3CCN(Cc4ccc(Cl)cc4)CC3)c(Cl)cnc2[nH]1 | Tyrosine-protein kinase Tec (TEC, Homo sapiens, UniProt P42680) | binding, competition with immobilised ligand |  | 1 µM | remaining binding | 100% |
| Nc1ncc(-c2nc(N3CCOCC3)nc(N3CCOCC3)n2)c(C(F)F)n1 | Calcium/calmodulin-dependent protein kinase type II subunit gamma (CAMK2G, Homo sapiens, UniProt Q13555) | binding, competition with immobilised ligand |  | 10 µM | remaining binding | 73% |
